As a reminder, the IC50 is the concentration at which inhibition is half-maximal. For orientation: Ki means a dissociation constant, usually derived from enzyme kinetics or from competition with a known ligand. A higher Ki goes with lower affinity.

Here are results for 15 compounds from ChEMBL document CHEMBL1137224, “Design, synthesis, and evaluation of 3,4-dihydro-2H-[1,4]diazepino[6,7,1-hi]indol-1-ones as inhibitors of poly(ADP-ribose) polymerase” (J Med Chem, 2004).

The subject of test [1] is A549. Kind of test: In vitro cytotoxicity against human lung carcinoma A549 cells. It is filed as functional, cell-based. Summed up: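 A549 cells seeded 16–24 h before treatment, then exposed to compound alone for 3 or 5 days. Relative cell number read by MTT (0.2 μg/μL, 4 h, DMSO-solubilized, 540 nm) or SRB (10% TCA fix 1 h at 4 °C, 0.4% SRB 30 min, Tris-solubilized, 515 nm). Cytotoxicity taken as % OD of treated versus mock-treated culture; IC50 reported.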

Test [2] deals with A549. Put plainly: In vitro cytotoxicity of compound at 0.4 uM in combination with topotecan against human lung carcinoma A549 cells. Type of test: functional, cell-based. Summed up: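 A549 cells seeded 16–24 h ahead, then exposed to topotecan plus 0.4 μM PARP-1 inhibitor for 3 or 5 days. Cell number read by MTT (540 nm) or SRB (515 nm). Cytotoxicity expressed as % OD relative to mock-treated culture; topotecan IC50 reported in presence of inhibitor.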

The test system of test [3] is A549. Put plainly: Ratio of cytotoxicity of topotecan to cytotoxicity of compound at 0.4 uM in combination with topotecan. Type of test: functional, Homo sapiens.
The target in test [4] is Poly [ADP-ribose] polymerase 1 (Homo sapiens, UniProt P09874).
Chain of Poly [ADP-ribose] polymerase 1 (P09874 whole entry): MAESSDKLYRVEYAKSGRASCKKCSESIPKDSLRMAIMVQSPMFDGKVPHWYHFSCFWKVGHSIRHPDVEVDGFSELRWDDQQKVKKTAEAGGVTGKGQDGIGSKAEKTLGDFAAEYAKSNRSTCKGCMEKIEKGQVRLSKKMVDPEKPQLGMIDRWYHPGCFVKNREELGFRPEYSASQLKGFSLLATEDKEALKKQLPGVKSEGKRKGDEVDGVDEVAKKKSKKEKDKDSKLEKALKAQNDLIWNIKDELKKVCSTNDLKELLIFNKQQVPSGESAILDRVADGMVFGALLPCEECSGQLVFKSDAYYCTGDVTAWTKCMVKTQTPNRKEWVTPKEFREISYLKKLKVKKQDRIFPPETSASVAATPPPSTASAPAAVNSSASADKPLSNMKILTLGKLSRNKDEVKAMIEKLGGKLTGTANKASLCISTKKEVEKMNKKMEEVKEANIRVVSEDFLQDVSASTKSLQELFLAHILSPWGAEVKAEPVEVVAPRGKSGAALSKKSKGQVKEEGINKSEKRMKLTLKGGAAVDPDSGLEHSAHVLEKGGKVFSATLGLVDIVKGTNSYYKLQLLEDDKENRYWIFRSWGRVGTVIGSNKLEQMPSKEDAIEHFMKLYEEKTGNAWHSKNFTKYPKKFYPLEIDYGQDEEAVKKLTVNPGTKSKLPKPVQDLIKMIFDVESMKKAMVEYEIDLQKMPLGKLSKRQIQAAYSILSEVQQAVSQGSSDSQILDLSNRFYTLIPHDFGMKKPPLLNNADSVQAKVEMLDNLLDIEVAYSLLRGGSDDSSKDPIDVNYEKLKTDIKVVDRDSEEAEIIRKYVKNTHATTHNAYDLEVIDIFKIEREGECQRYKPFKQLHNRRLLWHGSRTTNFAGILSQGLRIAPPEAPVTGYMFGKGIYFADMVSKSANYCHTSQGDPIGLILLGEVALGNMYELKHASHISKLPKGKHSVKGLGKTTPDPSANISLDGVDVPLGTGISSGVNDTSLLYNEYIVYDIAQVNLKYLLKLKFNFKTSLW

As for `O=C1NCCn2cc(/C=N/O)c3cccc1c32`, the values for the IC50 with A549 [1] and in the test on A549 [2] were 8000 nM and 18.5 nM, respectively. In addition, the PF50 in the test on A549 [3] is on record as 1.3.

The compound `Cc1cccc2c1CCNC2=O` came in with an inhibitory constant (Ki) in test [4] of 70 nM.

As for `CN(C)Cc1cccc(-c2cc3cccc4c3n2CCNC4=O)c1`, the values for the half-maximal inhibitory concentration (IC50) in the test on A549 [1] and in the test on A549 [2] were 11000 nM and 15 nM, respectively. In addition, the PF50 with A549 [3] was found to be 1.6.

`NN/N=C/c1c(-c2ccc(F)cc2)n2c3c(cccc13)C(=O)NCC2`: the inhibition constant (Ki) in test [4] was 57 nM.

As to `O=C1NCCn2c(-c3ccc(Cn4cccc4)cc3)cc3cccc1c32`, the Ki in test [4] was determined as 6.8 nM.

With `Cc1c(-c2ccc(F)cc2)n2c3c(cccc13)C(=O)NCC2`, the results for the half-maximal inhibitory concentration (IC50) in the test with A549 [1] and in the test on A549 [2] were 6000 nM and 21.8 nM, respectively. The PF50 with A549 [3] is reported as 1.1.

Consider `O=C1NCCn2c(-c3ccc(F)cc3)c(/C=N/O)c3cccc1c32`, for which the IC50 in the test on A549 [1] was < 800 nM; in the test with A549 [2] it was 20 nM. Besides, the PF50 in the test with A549 [3] was determined as 1.2.

In test [4], `N=C(NO)C1c2cccc3c2N(CCNC3=O)C1c1ccc(F)cc1` (stereo not given) showed a Ki of 87 nM.

For the compound `O=C1NCCn2c(-c3ccc(Cl)cc3)cc3cccc1c32`, the values for the half-inhibitory concentration (IC50) in the test with A549 [1] and in the test on A549 [2] were 3000 nM and 13.3 nM, respectively. Also, the PF50 in the test on A549 [3] is 1.8.

For the compound `CN(C)Cc1ccc(-c2cc3cccc4c3n2CCNC4=O)cc1`, the results for the half-maximal inhibitory concentration (IC50) in the test with A549 [1] and in the test with A549 [2] were 7000 nM and 12.6 nM, respectively. In addition, the PF50 in the test on A549 [3] was 1.9. In test [4], this compound showed a Ki of 6.4 nM.

`O=Cc1cn2c3c(cccc13)C(=O)NCC2`: in test [4], the Ki amounted to 176 nM.

Regarding `O=C1NCCn2c(-c3cccc(Cn4cccc4)c3)cc3cccc1c32`, in test [4], the Ki is 12.5 nM.

Take `O=C1NCCn2c(-c3ccc(F)cc3)cc3cccc1c32`: the IC50 in the test with A549 [1] was 8000 nM; with A549 [2], 13.3 nM. Also, the PF50 in the test on A549 [3] is 1.8.

In test [4], `Cc1nc2c(O)cccc2c(=O)[nH]1` displayed a Ki of 52 nM.

In turn, `CNCc1cccc(-c2cc3cccc4c3n2CCNC4=O)c1` displayed a Ki in test [4] of 6.9 nM.
